For 8 compounds, selectivity ratio, EC50 and CC50 results are on record in ChEMBL document CHEMBL4130446, “Environmentally Friendly Procedure Based on Supercritical Fluid Chromatography and Tandem Mass Spectrometry Molecular Networking for the Discovery of Potent Antiviral Compounds from Euphorbia semiperfoliata” (J Nat Prod, 2017).

Data set [1] can be described thus: Selectivity index, ratio of CC50 for human MT2 cells to EC50 for HIV NL4.3 harboring renilla luciferase infected in human MT2 cells. The data set is classed as toxicity, cell-based. To be noted: read-out: Ratio CC50/EC50. The essentials: (§1)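 Selectivity index is CC50 divided by EC50: Vero CC50 over CHIKV EC50, or MT-2 CC50 over NL4.3-Ren EC50 (HIV). Inputs are in μM unless stated otherwise.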

The subject of data set [2] is Human immunodeficiency virus. The data set can be described thus: Antiviral activity against HIV NL4.3 harboring renilla luciferase infected in human MT2 cells pretreated for 2 hrs followed by viral infection measured after 48 to 96 hrs post infection by luciferase reporter gene assay. The data set is classed as functional, organism-based. To be noted: Human immunodeficiency virus 1, NL4.3, MT2. The essentials:
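Recombinant NL4.3-Ren virus assay in MT-2 cells. EC50 is given in μM unless stated otherwise.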
Background: In a reporter assay the amount or activity of a reporter protein is the signal.

Data set [3] can be described thus: Selectivity index, ratio of CC50 for African green monkey Vero cells to EC50 for Chikungunya virus Indian ocean strain 899 infected in African green monkey Vero cells. The data set is classed as toxicity. The note with it: read-out: Ratio CC50/EC50. The essentials:
as §1

Data set [4] can be described thus: Cytotoxicity against human MT2 cells by Celltiter-Glo assay. The data set is classed as cell-based. Background: Cellular ATP, detected with luciferase, serves as a proxy for viable cell number.
Data set [5] in a line: Cytotoxicity against African green monkey Vero cells assessed as morphological changes by microscopic method. The note with it: chlorocebus sabaeus. The data set is classed as cell-based.
For data set [6], the system named is Chikungunya virus. The data set can be described thus: Antiviral activity against Chikungunya virus Indian ocean strain 899 infected in African green monkey Vero cells assessed as reduction in virus-induced cytopathic effect by MTS assay. It counts as functional, organism-based. The note with it: Indian ocean 899, Vero.

Take `C/C=C(\C)C(=O)O[C@@H]1[C@@H](C)[C@]2(O)[C@@H]3C=C(C)C(=O)[C@@H]3CC(CO)=C[C@H]2[C@@H]2C(C)(C)[C@]12OC(=O)C(C)C`: the selectivity ratio in data set [1] is more than 12; in data set [3], 7. Further, the EC50 (as a rule, the concentration at which the effect is half-maximal) in data set [2] came to 4.19 µM; in data set [6], 17 µM. In addition, the CC50 (as a rule, the concentration that lowers cell viability or growth by half) is more than 50 µM in data set [4] and 116 µM in data set [5].

With `C/C=C(\C)C(=O)O[C@@H]1[C@@H](C)[C@]2(O)[C@@H]3C=C(C)C(=O)[C@H]3CC(CO)=C[C@H]2[C@@H]2C(C)(C)[C@]12OC(=O)C(C)C`, the selectivity ratio is more than 3920 in data set [1] and 25 in data set [3]. Also, the EC50 stood at 0.013 µM in data set [2] and 1 µM in data set [6]. The values for the 50% cytotoxic concentration (CC50) in data set [4] and in data set [5] were more than 50 µM and 20 µM, respectively.

For `C/C=C(\C)C(=O)O[C@@H]1[C@@H](C)[C@]2(O)[C@@H]3C=C(C)C(=O)[C@H]3CC(C)=C[C@H]2[C@@H]2C(C)(C)[C@]12OC(=O)C(C)C`, the CC50 is more than 50 µM in data set [4] and 154 µM in data set [5].

On to `C=C1[C@H](OC(C)=O)[C@@H](OC(C)=O)[C@@H](OC(C)=O)C(C)(C)/C=C/[C@@H](C)C(=O)[C@@]2(OC(C)=O)C[C@@](C)(OC(C)=O)[C@H](OC(C)=O)[C@@H]2[C@H]1OC(C)=O`, for which the selectivity ratio in data set [3] is more than 10. Also, the CC50 in data set [5] was more than 144 µM. For the same compound, in data set [6], the EC50 turned out to be 13.8 µM.

In the case of `CC(=O)O[C@@H]1[C@@H](C)[C@]2(O)[C@@H]3C=C(C)C(=O)[C@H]3CC(CO)=C[C@H]2[C@@H]2C(C)(C)[C@]12OC(=O)C(C)C`, the results for the selectivity ratio in data set [1] and in data set [3] were more than 919 and 390, respectively. Also, the values for the EC50 in data set [2] and in data set [6] were 0.054 µM and 0.44 µM, respectively. Also, the CC50 is more than 50 µM in data set [4] and 172 µM in data set [5].

On to `C=C1[C@H](OC(C)=O)[C@@H](O)[C@@H](OC(C)=O)C(C)(C)/C=C/[C@@H](C)C(=O)[C@@]2(OC(C)=O)C[C@@](C)(OC(C)=O)[C@H](OC(C)=O)[C@@H]2[C@H]1OC(C)=O`, for which the EC50 in data set [6] was more than 153 µM.

Turning to `CCCCCCCCCCCCCC(=O)O[C@@H]1[C@@H](C)[C@@]2(O)[C@@H](C=C(CO)C[C@]3(O)C(=O)C(C)=C[C@@H]23)[C@@H]2C(C)(C)[C@]12OC(C)=O` [PHORBOL MYRISTATE ACETATE], the selectivity ratio in data set [3] was 1960.

In the case of `CC(=O)O[C@@]12C[C@@H](C)[C@@]3(O)[C@@H](C=C(CO)C[C@]4(O)C(=O)C(C)=C[C@@H]34)[C@@H]1C2(C)C` [PROSTRATIN], the selectivity ratio in data set [1] is more than 22; in data set [3], 30. For the same compound, the EC50 in data set [2] was found to be 0.226 µM. The CC50 in data set [4] was more than 50 µM.
